Legend:
[1] = target: D(1A) dopamine receptor (Rattus norvegicus) (UniProt P18901); test: Percent stimulation of adenylate cyclase activity at dopamine receptor D1 of Rat Striatum at 1 uM; assay type: functional; settings: values are per cent of control
[2] = target: D(1A) dopamine receptor (Rattus norvegicus) (UniProt P18901); test: Selectivity index of D1 receptor to that of D2 receptor was determined
Procedure, shortened: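 Index equals IC50 at D-1 ([3H]SCH 23390 binding) divided by IC50 at D-2 ([3H]spiperone binding), both measured in rat striatal membrane competition assays.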

[3] = target: D(1A) dopamine receptor (Rattus norvegicus) (UniProt P18901); test: The percentage stimulation of adenylate cyclase activity of compound was measured on dopamine receptor D1 of Rat Striatum at 0.1 uM; assay type: functional
[4] = target: T1, D(1A) dopamine receptor (Rattus norvegicus, UniProt P18901); test: (§1) Inhibitory activity against [3H]-SCH- 23390 in Rat Striatal membrane; assay type: cell membranes
T1 sequence (P18901 whole entry): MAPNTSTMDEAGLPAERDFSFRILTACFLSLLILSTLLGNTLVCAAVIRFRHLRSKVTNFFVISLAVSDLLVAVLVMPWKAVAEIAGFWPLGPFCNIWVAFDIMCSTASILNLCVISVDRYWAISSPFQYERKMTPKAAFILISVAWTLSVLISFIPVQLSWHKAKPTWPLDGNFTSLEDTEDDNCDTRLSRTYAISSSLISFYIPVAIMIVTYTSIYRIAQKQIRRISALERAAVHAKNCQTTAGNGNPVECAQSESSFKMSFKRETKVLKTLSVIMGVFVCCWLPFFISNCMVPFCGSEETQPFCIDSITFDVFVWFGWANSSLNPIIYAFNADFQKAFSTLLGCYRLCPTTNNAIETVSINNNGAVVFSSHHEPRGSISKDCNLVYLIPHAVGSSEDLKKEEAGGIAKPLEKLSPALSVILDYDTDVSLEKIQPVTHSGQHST
Procedure, shortened: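 Competition binding on rat striatal membranes. The D-1 site was labelled with [3H]SCH 23390 and the D-2 site with [3H]spiperone. IC50 is the concentration giving half-maximal inhibition of binding, reported as mean ± SEM.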

[5] = target: D(2) dopamine receptor (Rattus norvegicus) (UniProt P61169); test: The percentage inhibition of adenylate cyclase activity of compound was measured on dopamine receptor D2 of Rat Striatum at 0.01 micro M; settings: values are per cent of control
Sequence of D(2) dopamine receptor (Rattus norvegicus) (P61169 whole entry): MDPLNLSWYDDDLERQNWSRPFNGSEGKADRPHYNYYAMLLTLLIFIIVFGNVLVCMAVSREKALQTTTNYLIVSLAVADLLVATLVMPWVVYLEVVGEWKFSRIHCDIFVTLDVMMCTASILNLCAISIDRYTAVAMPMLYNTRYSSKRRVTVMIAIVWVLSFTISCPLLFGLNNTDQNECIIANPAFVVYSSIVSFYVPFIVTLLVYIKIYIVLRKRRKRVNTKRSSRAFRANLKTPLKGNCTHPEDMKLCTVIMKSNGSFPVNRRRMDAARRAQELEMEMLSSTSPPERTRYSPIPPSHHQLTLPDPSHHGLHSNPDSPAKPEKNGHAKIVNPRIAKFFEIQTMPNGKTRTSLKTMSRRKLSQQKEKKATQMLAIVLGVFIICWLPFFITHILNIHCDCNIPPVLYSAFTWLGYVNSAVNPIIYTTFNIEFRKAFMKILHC
Procedure, shortened: (§2)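 D-2 inhibition of basal adenylate cyclase in rat striatal synaptic membranes, 20-30 μg protein. Medium: Tris-HCl pH 7.4, 100 mM NaCl, 0.5 mM ATP, 50 μM GTP, IBMX, [α-32P]ATP, with 0.1 μM SCH 23390 present to block D-1. Incubation 20 min at 25 °C, followed by double-column cAMP isolation. Activity is given as % of basal, quadruplicates, three experiments.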

[6] = target: D(2) dopamine receptor (Rattus norvegicus, UniProt P61169); test: Inhibitory activity against [3H]spiperone in Rat Striatal membrane; assay type: cell membranes
Sequence of D(2) dopamine receptor (P61169 whole entry): as above

[7] = target: D(2) dopamine receptor (Rattus norvegicus) (UniProt P61169); test: The percentage inhibition of adenylate cyclase activity of compound was measured on dopamine receptor D2 of Rat Striatum at 0.1 micro M; settings: values are per cent of control; procedure, shortened: as §2
[8] = target: D(2) dopamine receptor (Rattus norvegicus) (UniProt P61169); test: The percentage inhibition of adenylate cyclase activity of compound was measured on dopamine receptor D2 of Rat Striatum at 10 micro M; settings: values are per cent of control; procedure, shortened: as §2
[9] = target: D(2) dopamine receptor (Rattus norvegicus) (UniProt P61169); test: The percentage inhibition of adenylate cyclase activity of compound was measured on dopamine receptor D2 of Rat Striatum at 1 micro M; settings: values are per cent of control; procedure, shortened: as §2
[10] = target: D(1A) dopamine receptor (Rattus norvegicus) (UniProt P18901); test: The percentage stimulation of adenylate cyclase activity of compound was measured on dopamine receptor D1 of Rat Striatum at 0.01 uM; assay type: functional
[11] = target: D(1A) dopamine receptor (Rattus norvegicus) (UniProt P18901); test: The percentage stimulation of adenylate cyclase activity of compound was measured on dopamine receptor D1 of Rat Striatum at 10 uM; assay type: functional; settings: values are per cent of control
[12] = target: T1, D(1A) dopamine receptor; test: as §1; assay type: cell membranes; remark: listed apart in the source
[13] = target: D(1A) dopamine receptor (Rattus norvegicus) (UniProt P18901); test: The percentage stimulation of adenylate cyclase activity of compound was measured on dopamine receptor D1 of Rat Striatum at 0.1uM; assay type: functional

Sequence of D(1A) dopamine receptor (Rattus norvegicus) (P18901 whole entry): as the sequence (P18901 whole entry) above

CCCN(CCc1ccc(O)cc1)CCc1ccc(Cl)c(O)c1
residual activity [1]: 136%
Ratio [2]: 20.1
residual activity ([3]; values are per cent of control): 130%
IC50 [4]: 18.1 µM
residual activity [5]: 92%
IC50 [6]: 0.9 µM
residual activity [7]: 81%
residual activity [8]: 74%
residual activity [9]: 74%
residual activity ([10]; values are per cent of control): 126%
residual activity [11]: 136%

CCCN(CCc1ccccc1)CCc1ccc(Cl)c(O)c1
residual activity [1]: 118%
Ratio [2]: 17.6
stimulation [3]: 113%
residual activity [5]: 93%
IC50 [6]: 1.39 µM
residual activity [7]: 86%
residual activity [8]: 76%
residual activity [9]: 78%
IC50 [12]: 24.4 µM
stimulation [10]: 104%
residual activity [11]: 128%

Br.CCCN(CCC)CCc1ccc(Cl)c(O)c1
residual activity [1]: 105%
Ratio [2]: 3.93
stimulation [3]: 101%
residual activity [5]: 96%
IC50 [6]: 12.9 µM
residual activity [7]: 88%
residual activity [8]: 86%
residual activity [9]: 90%
IC50 [12]: 50.7 µM
residual activity [11]: 115%

CCCN(CCc1ccccc1)CCc1cccc(O)c1
Ratio [2]: 124
IC50 [6]: 0.75 µM
residual activity [7]: 95%
residual activity [8]: 84%
residual activity [9]: 86%
IC50 [12]: 92.8 µM

NCCc1ccc(O)c(O)c1
residual activity [1]: 110%
stimulation [3]: 113%
residual activity [5]: 95%
residual activity [7]: 92%
residual activity [8]: 83%
residual activity [9]: 87%
stimulation [10]: 104%

CCCN(CCc1cccc(O)c1)CCc1ccc(Cl)c(O)c1
residual activity [1]: 125%
Ratio [2]: 15.3
stimulation [3]: 116%
residual activity [5]: 94%
IC50 [6]: 0.73 µM
residual activity [7]: 91%
residual activity [8]: 81%
residual activity [9]: 83%
IC50 [12]: 11.2 µM
stimulation [10]: 103%
residual activity [11]: 128%

Br.NCCc1ccc(Cl)c(O)c1
residual activity [1]: 95%
Ratio [2]: 0.96
stimulation [3]: 98%
residual activity [5]: 101%
IC50 [6]: 26.3 µM
residual activity [7]: 90%
residual activity [8]: 84%
residual activity [9]: 87%
IC50 [12]: 25.3 µM
residual activity [11]: 105%

Br.CCCN(CCCc1ccc(O)cc1)CCc1ccc(Cl)c(O)c1
stimulation [13]: 101%
residual activity [1]: 100%
Ratio [2]: 19.9
residual activity [5]: 96.4%
IC50 [6]: 0.85 µM
residual activity [7]: 86%
residual activity [9]: 82%
IC50 [12]: 16.9 µM
residual activity [11]: 110%

Source: ChEMBL document CHEMBL1125367 (J Med Chem, 1992)
